Active and inactive are the calls of the source. The rule behind the calls is not given here.
Legend:
[1] = target: T1, Mitogen-activated protein kinase; ERK1/ERK2 (Homo sapiens) (UniProt P27361+P28482); test: Inhibition of ERK1/2 phosphorylation in human JHU011 cells at 0.1 to 5 uM after 24 hrs by Western blot analysis; assay type: cell-based
How it was run: (§1)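 Increasing concentrations for 24 h. NP-40 lysates (with NaF and orthovanadate) cleared at 14,000 × g, equal protein separated by SDS-PAGE and blotted. Probed for phospho-Akt (Ser473), total Akt, phospho-ERK1/2 and total ERK; β-actin loading control. Primary antibody overnight at 4 °C, HRP secondary 1 h.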

[2] = Cytotoxicity against human MDA1986 cells after 72 hrs by MTS assay; assay type: functional, cell-based; conditions: MDA1986, 72 h
How it was run: (§2)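 Cells seeded at 2×10³ per well, grown 24 h, then given serial concentrations (DMSO stock diluted in medium; vehicle controls <0.1% v/v DMSO) for 72 h. MTS added, 3 h at 37 °C, 5% CO₂, absorbance at 490 nm. Viability as fraction of medium-only control; IC50 from viability–concentration curves; triplicate, means of three independent experiments. Cisplatin positive control.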

Homo sapiens [3] = species on record: Homo sapiens; test: Induction of apoptosis in human MDA1986 cells assessed as induction of PRAP cleavage at 1 to 6 uM after 24 hrs by Western blot analysis; assay type: functional, cell-based
How it was run: (§3)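 Cells exposed to increasing concentrations for 24 h, lysed in NP-40/Tris pH 7.5 buffer with protease inhibitors, NaF and orthovanadate. Equal protein run on SDS-PAGE, transferred to nitrocellulose. Probed overnight at 4 °C for uncleaved caspase 3 (pro-form) and uncleaved/cleaved PARP; HRP secondary 1 h at room temperature.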

JMAR = test: Induction of apoptosis in human JMAR cells assessed as increase in early apoptotic cells at 5 uM after 24 hrs by FITC-conjugated annexin V and propidium iodide staining-based flow cytometry; assay type: functional, cell-based
How it was run: (§4)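 Cells given 5.0 μM for 24 h, harvested, and co-stained at 1×10⁶ cells/mL with annexin V-FITC and PI. Annexin binding buffer added before flow cytometry. Annexin V only scored as early apoptosis, annexin V+PI as late apoptosis, PI only as necrosis. Triplicate; t-test.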

Homo sapiens [4] = species on record: Homo sapiens; test: Induction of apoptosis in human MDA1986 cells assessed as decrease in procaspase-3 level at 1 to 6 uM after 24 hrs by Western blot analysis; assay type: functional, cell-based; how it was run: as §3
[5] = target: T1, Mitogen-activated protein kinase; ERK1/ERK2 (Homo sapiens); test: Inhibition of ERK1/2 phosphorylation in human JMAR cells at 0.1 to 5 uM after 24 hrs by Western blot analysis; assay type: cell-based; how it was run: as §1
[6] = target: RAC-alpha serine/threonine-protein kinase (Homo sapiens) (UniProt P31749); test: Inhibition of Akt phosphorylation in human JHU011 cells after 24 hrs by Western blot analysis; assay type: cell-based; how it was run: as §1
[7] = target: RAC-alpha serine/threonine-protein kinase (Homo sapiens) (UniProt P31749); test: Inhibition of Akt phosphorylation in human MDA1986 cells after 24 hrs by Western blot analysis; assay type: cell-based; how it was run: as §1
[8] = target: T1, Mitogen-activated protein kinase; ERK1/ERK2 (Homo sapiens); test: Inhibition of ERK1/2 phosphorylation in human UM-SCC2 cells at 0.1 to 5 uM after 24 hrs by Western blot analysis; assay type: cell-based; how it was run: as §1
Homo sapiens [9] = species on record: Homo sapiens; test: Induction of apoptosis in human MDA1986 cells assessed as increase in early apoptotic cells at 5 uM after 24 hrs by FITC-conjugated annexin V and propidium iodide staining-based flow cytometry; assay type: functional, cell-based; how it was run: as §4
[10] = target: T1, Mitogen-activated protein kinase; ERK1/ERK2 (Homo sapiens); test: Inhibition of ERK1/2 phosphorylation in human UM-SCC2 cells assessed as effect on total protein level at 0.1 to 5 uM after 24 hrs by Western blot analysis; assay type: cell-based; how it was run: as §1
[11] = target: T1, Mitogen-activated protein kinase; ERK1/ERK2 (Homo sapiens); test: Inhibition of ERK1/2 phosphorylation in human JMAR cells assessed as effect on total protein level at 0.1 to 5 uM after 24 hrs by Western blot analysis; assay type: cell-based; how it was run: as §1
[12] = Cytotoxicity against human JMAR cells after 72 hrs by MTS assay; assay type: functional, cell-based; how it was run: as §2
UM-SCC2 = test: Induction of apoptosis in human UM-SCC2 cells assessed as increase in late apoptotic cells at 5 uM after 24 hrs by FITC-conjugated annexin V and propidium iodide staining-based flow cytometry; assay type: functional, cell-based; how it was run: as §4
[13] = Cytotoxicity against human UM-SCC2 cells after 72 hrs by MTS assay; assay type: functional, cell-based; conditions: UM-SCC2, 72 h
How it was run: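 Seeded at 2×10³ cells/well, left 24 h, then exposed to serial dilutions in medium (from DMSO stock; vehicle controls <0.1% DMSO v/v) for 72 h. MTS added, 3 h at 37 °C, 5% CO₂, absorbance 490 nm. Viability expressed relative to medium-only control; IC50 read from viability–concentration curves. Triplicate; cisplatin positive control.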

[14] = target: RAC-alpha serine/threonine-protein kinase (Homo sapiens) (UniProt P31749); test: Inhibition of Akt in human JMAR cells assessed as decrease in total protein level at 0.1 to 5 uM after 24 hrs by Western blot analysis; assay type: cell-based; how it was run: as §1
[15] = target: RAC-alpha serine/threonine-protein kinase (Homo sapiens) (UniProt P31749); test: Inhibition of Akt phosphorylation in human UM-SCC2 cells after 24 hrs by Western blot analysis; assay type: cell-based; how it was run: as §1
Homo sapiens [16] = species on record: Homo sapiens; test: Induction of apoptosis in human MDA1986 cells assessed as increase in late apoptotic cells at 5 uM after 24 hrs by FITC-conjugated annexin V and propidium iodide staining-based flow cytometry; assay type: functional, cell-based; how it was run: as §4
[17] = target: RAC-alpha serine/threonine-protein kinase (Homo sapiens) (UniProt P31749); test: Inhibition of Akt in human MDA1986 cells assessed as highest required for enzyme activity after 24 hrs by Western blot analysis; assay type: cell-based; how it was run: as §1
[18] = Induction of cell cycle arrest in human UM-SCC2 cells assessed as accumulation at G2/M phase at 3 uM after 24 hrs by flow cytometry; assay type: functional
How it was run: (§5)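 Treated 24 h with 3.0 μM or DMSO vehicle. Cells trypsinized; 1×10⁶ washed in 0.9% NaCl and fixed 30 min at room temperature in cold 70% ethanol/0.9% NaCl. Stained with PI (50 μg/mL in PBS) 30 min, then DNase-free RNase (1 mg/mL) 30 min. Phase distribution (sub-G0, G0/G1, S, G2/M) by flow cytometry.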

[19] = target: RAC-alpha serine/threonine-protein kinase (Homo sapiens) (UniProt P31749); test: Inhibition of Akt in human UM-SCC2 cells assessed as decrease in total protein level at 0.1 to 5 uM after 24 hrs by Western blot analysis; assay type: cell-based; how it was run: as §1
[20] = Induction of cell cycle arrest in human MDA1986 cells assessed as accumulation at subG0 phase at 3 uM after 24 hrs by flow cytometry; assay type: functional; how it was run: as §5
[21] = Induction of cell cycle arrest in human JMAR cells assessed as accumulation at subG0 phase at 3 uM after 24 hrs by flow cytometry; assay type: functional; how it was run: as §5

Sequence of RAC-alpha serine/threonine-protein kinase (Homo sapiens) (P31749 whole entry): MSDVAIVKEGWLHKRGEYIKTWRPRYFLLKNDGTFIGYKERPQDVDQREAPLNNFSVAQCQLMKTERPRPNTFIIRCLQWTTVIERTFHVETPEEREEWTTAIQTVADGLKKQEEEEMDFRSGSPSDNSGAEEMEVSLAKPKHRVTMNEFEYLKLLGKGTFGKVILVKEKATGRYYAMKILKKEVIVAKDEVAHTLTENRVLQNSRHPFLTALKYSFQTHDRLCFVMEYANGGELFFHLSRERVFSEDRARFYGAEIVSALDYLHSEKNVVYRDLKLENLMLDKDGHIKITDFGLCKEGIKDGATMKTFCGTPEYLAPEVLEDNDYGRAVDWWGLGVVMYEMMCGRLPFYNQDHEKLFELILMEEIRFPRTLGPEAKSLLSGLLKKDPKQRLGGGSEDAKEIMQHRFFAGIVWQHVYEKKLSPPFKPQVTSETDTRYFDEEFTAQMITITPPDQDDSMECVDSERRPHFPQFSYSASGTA
T1 sequence (P27361 whole entry, looked up): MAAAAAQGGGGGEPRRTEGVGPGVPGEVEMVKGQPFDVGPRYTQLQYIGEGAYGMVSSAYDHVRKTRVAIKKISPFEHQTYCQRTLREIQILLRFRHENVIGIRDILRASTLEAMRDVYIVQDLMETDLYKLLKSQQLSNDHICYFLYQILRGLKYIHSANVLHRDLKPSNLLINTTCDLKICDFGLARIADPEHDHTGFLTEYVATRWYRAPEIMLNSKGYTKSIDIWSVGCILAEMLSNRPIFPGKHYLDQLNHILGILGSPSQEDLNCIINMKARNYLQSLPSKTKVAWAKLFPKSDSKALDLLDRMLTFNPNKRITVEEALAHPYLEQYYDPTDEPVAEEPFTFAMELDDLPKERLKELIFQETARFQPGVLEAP
T1 sequence (P28482 whole entry, looked up): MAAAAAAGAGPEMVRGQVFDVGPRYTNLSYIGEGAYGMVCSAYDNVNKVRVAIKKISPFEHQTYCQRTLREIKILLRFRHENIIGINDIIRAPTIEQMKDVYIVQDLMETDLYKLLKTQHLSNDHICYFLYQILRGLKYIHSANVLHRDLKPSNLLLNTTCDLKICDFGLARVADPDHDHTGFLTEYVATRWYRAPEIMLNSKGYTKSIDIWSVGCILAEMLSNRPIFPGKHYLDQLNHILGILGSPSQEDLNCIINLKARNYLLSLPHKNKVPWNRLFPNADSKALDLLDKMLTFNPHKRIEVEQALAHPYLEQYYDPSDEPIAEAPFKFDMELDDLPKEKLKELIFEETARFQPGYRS

- inhibition [1]: inactive
- inhibition [5]: inactive
- inhibition [6]: Dose-dependent effect
- inhibition [7]: Dose-dependent effect
- inhibition [8]: Active
- inhibition [10]: inactive
- inhibition [11]: inactive
- inhibition [14]: Active
- inhibition [15]: Dose-dependent effect
- Activity [17]: 2.5 µM
- inhibition [19]: Active
Structure (SMILES): CC1=C(CO)C(=O)O[C@@H]([C@@H](C)[C@H]2CC[C@H]3[C@@H]4C[C@H]5O[C@]56[C@@H](O)C=CC(=O)[C@]6(C)[C@H]4CC[C@]23C)C1 [WITHAFERIN A]
- IC50 [2]: 800 nM
- Activity (Homo sapiens [3]): Active
- Activity (JMAR): Active
- Activity (Homo sapiens [4]): Active
- Activity (Homo sapiens [9]): inactive
- IC50 [12]: 2000 nM
- Activity (UM-SCC2): Active
- IC50 [13]: 500 nM
- Activity (Homo sapiens [16]): inactive
- Activity [18]: 36%
- Activity [20]: 8%
- Activity [21]: 12%
